Data: ChEMBL document CHEMBL3593225 (Bioorg Med Chem, 2015)
Activity calls are given as the source filed them. No cut-off for these calls is given here.

How the values were obtained:
[1] = target: T1, 5-hydroxytryptamine receptor 1A (Homo sapiens) (UniProt P08908); assay: Agonist activity at human 5-HT1A receptor expressed in CHO cells assessed as ERK1/2 phosphorylation at 1 uM after 5 mins by Western blot analysis relative to 5-HT; format: cell-based
T1 sequence (whole entry): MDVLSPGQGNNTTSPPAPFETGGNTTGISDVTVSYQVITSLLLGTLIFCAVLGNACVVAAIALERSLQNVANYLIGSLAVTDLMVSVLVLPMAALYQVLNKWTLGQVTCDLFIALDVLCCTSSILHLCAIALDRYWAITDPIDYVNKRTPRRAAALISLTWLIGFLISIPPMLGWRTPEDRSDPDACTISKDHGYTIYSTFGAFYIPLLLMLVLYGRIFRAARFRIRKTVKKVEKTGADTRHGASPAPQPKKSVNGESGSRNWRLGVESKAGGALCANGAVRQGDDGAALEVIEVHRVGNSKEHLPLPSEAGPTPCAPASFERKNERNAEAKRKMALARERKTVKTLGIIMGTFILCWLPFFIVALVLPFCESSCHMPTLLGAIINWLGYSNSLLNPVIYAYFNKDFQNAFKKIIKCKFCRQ
In short: (§1)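 CHO-1A cells (2 × 10^5/well) grown 24 h, then 24 h serum-free. Agonists given at 1 μM in medium with 5 μM pargyline and 2.5 mM theophylline for 5 min at 37 °C. Lysates in SDS buffer with protease/phosphatase inhibitors. Phospho-ERK1/2 Western blot densitometry normalized to calnexin, untreated baseline subtracted, 5-HT set as 100%. Three experiments in triplicate, one-way ANOVA with Dunnett's test against untreated.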

[2] = target: T2, 5-hydroxytryptamine receptor 1A (Homo sapiens, UniProt P08908); assay: Agonist activity at human 5-HT1A receptor expressed in CHO cells assessed as inhibition of forskolin-stimulated cAMP accumulation after 15 mins by ELISA; format: functional, cell-based
T2 sequence (P08908 whole entry): T1 sequence (whole entry)
In short: (§2)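 CHO-1A cells (10^4/well) grown 24 h, then 24 h in serum-free DMEM/F-12. Compounds co-incubated with 1 μM forskolin for 15 min at 37 °C in serum-free medium with 5 μM pargyline and 2.5 mM theophylline. Lysis in 1% Triton X-100/0.1 M HCl, cAMP measured by acetylated ELISA. Sigmoidal or Gaussian bell-shaped fits.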

[3] = target: T2, 5-hydroxytryptamine receptor 1A; assay: Agonist activity at human 5-HT1A receptor expressed in human HeLa cell membranes assessed as stimulation of [35S]GTPgammaS binding after 20 mins by liquid scintillation counting analysis; format: functional
[4] = target: T1, 5-hydroxytryptamine receptor 1A (Homo sapiens); assay: Agonist activity at human 5-HT1A receptor expressed in CHO cells after 90 mins by beta-arrestin-2 recruitment assay relative to 5-HT; format: cell-based
In short: (§3)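 PathHunter enzyme-complementation β-arrestin-2 recruitment in CHO-K1 cells carrying HTR1A, 10^4 cells/well, plated 24–48 h at 37 °C before use. Compounds from methanol stocks, final 0.1–100 μM, applied for 90 min at 37 °C. Detection reagents then added for 60 min at room temperature, luminescence read. Pooled from 3–4 independent experiments in duplicate, with 5-HT on every plate as reference.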

[5] = target: T1, 5-hydroxytryptamine receptor 1A (Homo sapiens); assay: Ratio for agonist activity at human 5-HT1A receptor expressed in CHO cells by forskolin-stimulated cAMP accumulation assay to agonist activity at human 5-HT1A receptor expressed in CHO cells by beta-arrestin-2 recruitment assay; format: functional, cell-based
[6] = target: T1, 5-hydroxytryptamine receptor 1A (Homo sapiens); assay: Agonist activity at human 5-HT1A receptor expressed in CHO cells assessed as inhibition of forskolin-stimulated cAMP accumulation after 15 mins by ELISA relative to 5-HT; format: functional, cell-based
In short: as §2, with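 “ELISA. Forskolin alone set as 0%, 5-HT maximum as 100%.” for “ELISA.”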

[7] = target: T2, 5-hydroxytryptamine receptor 1A; assay: Agonist activity at human 5-HT1A receptor expressed in CHO cells after 90 mins by beta-arrestin-2 recruitment assay; format: cell-based
In short: as §3, with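 “read.” for “read. Pooled from 3–4 independent experiments in duplicate, with 5-HT on every plate as reference.”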

[8] = target: T1, 5-hydroxytryptamine receptor 1A (Homo sapiens); assay: Agonist activity at human 5-HT1A receptor expressed in CHO cells assessed as ERK1/2 phosphorylation at 1 uM after 5 mins by Western blot analysis relative to control; format: cell-based; in short: as §1

Row | SMILES | Activity [1] | EC50 [2] | Ki [3] | Emax [4] | Ratio [5] | Emax [6] | EC50 [7] | Activity [8] | fold change (FC) [8]
1 | COc1cccc([C@H]2CC[C@H](N3CCN(c4ccccn4)CC3)CC2)c1 | 30.4% | 0.794 nM | 0.028 nM | 27.9% | < 10 | 69.5% | 0.324 nM | – | –
2 | COc1cccc2c1CCCC2CCCN1CCN(c2ccccn2)CC1 (stereo unspecified) | – | 0.776 nM | 0.48 nM | – | – | – | – | – | –
3 | COc1cccc2c(CCCN3CCN(c4ccccn4)CC3)cccc12 | – | 1.26 nM | 0.38 nM | 10.7% | – | 53.6% | – | inactive | –
4 | NCCc1c[nH]c2ccc(O)cc12 | – | – | – | – | – | – | – | – | 6.4
5 | COc1cccc(CCCCN2CCN(c3ccccn3)CC2)c1 | – | – | 23 nM | 5.9% | – | 53.4% | – | – | –
6 | COc1cccc2c1CCC/C2=C\CCN1CCN(c2ccccn2)CC1 | – | 2.95 nM | 0.31 nM | 22.8% | < 10 | 66.9% | 3390 nM | – | –
7 | COc1ccc2c(c1)CC(CCN1CCN(c3ccccn3)CC1)CC2 (stereo unspecified) | – | 20.9 nM | 0.16 nM | 35.9% | < 10 | 73.5% | 3.55 nM | – | –
8 | CCCN(CCC)C1CCc2cccc(O)c2C1 (racemic) | – | – | – | 44.5% | – | – | – | – | –
